# Measured values pooled from the literature.
# Protocols differ between the studies behind these lines.
# Oprm1: Mu-type opioid receptor (Oprm1, Rattus norvegicus, UniProt P33535)
SMILES,target,assay,conditions,measurement,value
C[C@@H](O)[C@@H]1CN([C@H](Cc2ccc3ccccc3c2)CN2CCC[C@H]2CN2CCNC[C@@H]2Cc2ccc3ccccc3c2)CCN1CCc1ccc(Cl)c(Cl)c1,Oprm1,"ligand displacement, radioligand","0.5 µM, 1 h, pH 7.5, cell membranes",remaining binding,109%
CC(C)(C)c1nc(-c2cccc(NS(=O)(=O)c3c(F)cccc3F)c2F)c(-c2ccnc(N)n2)s1,"Tau-tubulin kinase 1 (TTBK1, Homo sapiens, UniProt Q5TCY1)","enzyme activity, inhibitor, radiometric",1 µM,remaining activity,89%
Cc1nn(C)cc1-c1nc2c(N3CCN(Cc4ccc(Cl)cc4)CC3)c(Cl)cnc2[nH]1,"Atypical kinase COQ8A, mitochondrial (COQ8A, Homo sapiens, UniProt Q8NI60)","binding, competition with immobilised ligand",1 µM,remaining binding,80%
COc1ncccc1-c1cnn2ccc(N3CCN(C(=O)OC(C)C)CC3)nc12,"Mitogen-activated protein kinase kinase kinase 19 (MAP3K19, Homo sapiens, UniProt Q56UN5)","binding, competition with immobilised ligand",1 µM,remaining binding,100%
OC[C@H]1CNCCN1C[C@@H]1CCCN1C[C@H](CC1CCCCC1)N1CCN(CCC23CC4CC(CC(C4)C2)C3)[C@H](Cc2ccc(O)cc2)C1,Oprm1,"ligand displacement, radioligand","0.5 µM, 1 h, pH 7.5, cell membranes",remaining binding,108%
Cn1cc(-c2cccc(N3CCc4c(sc5c4CC(C)(C)C5)C3=O)c2CO)cc(Nc2ccncn2)c1=O,"Phosphatidylinositol 4-kinase alpha (PI4KA, Homo sapiens, UniProt P42356)","enzyme activity, inhibitor",1 µM,inhibition,-5%
Oc1ccc(C[C@@H]2CN([C@H](Cc3ccc4ccccc4c3)CN3CCC[C@H]3CN3CCNC[C@@H]3Cc3ccc4ccccc4c3)CCN2CCC23CC4CC(CC(C4)C2)C3)cc1,Oprm1,"ligand displacement, radioligand","0.5 µM, 1 h, pH 7.5, cell membranes",remaining binding,112%
COc1cc(Cl)c(C(=O)N[C@@H](CN[C@H]2CC[C@@H](N)CC2)Cc2ccc(C#N)cc2)cc1-c1ccc(CN[C@H](C)c2ccc(C)cc2)o1,"Serine/threonine-protein kinase Nek11 (NEK11, Homo sapiens, UniProt Q8NG66)","enzyme activity, inhibitor",1 µM,remaining activity,107%
C#Cc1n[nH]c2c(-c3cn(C(C)c4ccccn4)c(=O)[nH]c3=O)cc(F)cc12 (stereo not drawn),"Vascular endothelial growth factor receptor 1 (FLT1, Homo sapiens, UniProt P17948)","enzyme activity, inhibitor",1 µM,inhibition,-3.1%
Cn1cc(-c2cc(F)cc(N3CCn4c(cc5c4CCCC5)C3=O)c2CO)cc(Nc2ccc(N3CCN(C4COC4)CC3)cn2)c1=O,"Phosphatidylinositol 4,5-bisphosphate 3-kinase catalytic subunit delta isoform (PIK3CD, Homo sapiens, UniProt O00329)","enzyme activity, inhibitor",0.1 µM,inhibition,-1%
C[C@@H](O)[C@@H]1CN([C@H](Cc2ccc3ccccc3c2)CN2CCC[C@H]2CN2CCNC[C@@H]2Cc2ccc3ccccc3c2)CCN1CCC12CC3CC(CC(C3)C1)C2,Oprm1,"ligand displacement, radioligand","0.5 µM, 1 h, pH 7.5, cell membranes",remaining binding,107%
Nc1ncc(-c2nc(N3CCOCC3)nc(N3CCOCC3)n2)c(C(F)F)n1,"Mast/stem cell growth factor receptor Kit (KIT, Homo sapiens, UniProt P10721, V559D)","binding, competition with immobilised ligand",10 µM,remaining binding,18%
